# Test results as given in ChEMBL document CHEMBL1828568, “Novel imaging agents for β-amyloid plaque based on the N-benzoylindole core” (Bioorg Med Chem Lett, 2011).
# Assays:
# Assay type in all cases: ADME, organism-based
# Blood [1] = assay: Biodistribution in Kunming mouse blood at 1 uCi, iv after 30 mins by gamma counting; conditions: in vivo, 0.5 h
# Method in brief: (§1)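 125I-labeled tracer given intravenously to normal mice. Organs and blood were sampled at 2, 15, 30, 60, 120 and 240 min after injection. Uptake is expressed as % ID/g, averaged over 5 mice ± SD.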
# Brain [2] = assay: Biodistribution in Kunming mouse brain at 1 uCi, iv after 2 mins by gamma counting; conditions: in vivo; method in brief: as §1
# Muscle tissue [3] = assay: Biodistribution in Kunming mouse muscle at 1 uCi, iv after 60 mins by gamma counting; conditions: in vivo, 1 h; method in brief: as §1
# Heart [4] = assay: Biodistribution in Kunming mouse heart at 1 uCi, iv after 120 mins by gamma counting; conditions: in vivo, 2 h; method in brief: as §1
# Muscle tissue [5] = assay: Biodistribution in Kunming mouse muscle at 1 uCi, iv after 240 mins by gamma counting; conditions: in vivo, 4 h; method in brief: as §1
# Liver [6] = assay: Biodistribution in Kunming mouse liver at 1 uCi, iv after 15 mins by gamma counting; conditions: in vivo, 0.25 h; method in brief: as §1
# Blood [7] = assay: Biodistribution in Kunming mouse blood at 1 uCi, iv after 2 mins by gamma counting; conditions: in vivo; method in brief: as §1
# Heart [8] = assay: Biodistribution in Kunming mouse heart at 1 uCi, iv after 240 mins by gamma counting; conditions: in vivo, 4 h; method in brief: as §1
# Heart [9] = assay: Biodistribution in Kunming mouse heart at 1 uCi, iv after 15 mins by gamma counting; conditions: in vivo, 0.25 h; method in brief: as §1
# Kidney [10] = assay: Biodistribution in Kunming mouse kidney at 1 uCi, iv after 120 mins by gamma counting; conditions: in vivo, 2 h; method in brief: as §1
# Stomach [11] = assay: Biodistribution in Kunming mouse stomach assessed per organ at 1 uCi, iv after 15 mins by gamma counting; conditions: in vivo, 0.25 h
# Method in brief: (§2)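 Radioiodinated tracers given intravenously to normal mice; organs taken at 2, 15, 30, 60, 120 and 240 min after injection. Uptake expressed as % ID/g, mean ± SD of 5 mice; stomach values carry a table footnote.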
# Brain [12] = assay: Biodistribution in Kunming mouse brain at 1 uCi, iv after 30 mins by gamma counting; conditions: in vivo, 0.5 h; method in brief: as §1
# Muscle tissue [13] = assay: Biodistribution in Kunming mouse muscle at 1 uCi, iv after 2 mins by gamma counting; conditions: in vivo; method in brief: as §1
# Spleen [14] = assay: Biodistribution in Kunming mouse spleen at 1 uCi, iv after 15 mins by gamma counting; conditions: in vivo, 0.25 h; method in brief: as §1
# Muscle tissue [15] = assay: Biodistribution in Kunming mouse muscle at 1 uCi, iv after 120 mins by gamma counting; conditions: in vivo, 2 h; method in brief: as §1
# Heart [16] = assay: Biodistribution in Kunming mouse heart at 1 uCi, iv after 60 mins by gamma counting; conditions: in vivo, 1 h; method in brief: as §1
# Lung [17] = assay: Biodistribution in Kunming mouse lung at 1 uCi, iv after 30 mins by gamma counting; conditions: in vivo, 0.5 h; method in brief: as §1
# Blood [18] = assay: Biodistribution in Kunming mouse blood at 1 uCi, iv after 15 mins by gamma counting; conditions: in vivo, 0.25 h; method in brief: as §1
# Muscle tissue [19] = assay: Biodistribution in Kunming mouse muscle at 1 uCi, iv after 15 mins by gamma counting; conditions: in vivo, 0.25 h; method in brief: as §1
# Brain [20] = assay: Biodistribution in Kunming mouse brain at 1 uCi, iv after 240 mins by gamma counting; conditions: in vivo, 4 h; method in brief: as §1
# Liver [21] = assay: Biodistribution in Kunming mouse liver at 1 uCi, iv after 30 mins by gamma counting; conditions: in vivo, 0.5 h; method in brief: as §1
# Kidney [22] = assay: Biodistribution in Kunming mouse kidney at 1 uCi, iv after 60 mins by gamma counting; conditions: in vivo, 1 h; method in brief: as §1
# Stomach [23] = assay: Biodistribution in Kunming mouse stomach assessed per organ at 1 uCi, iv after 2 mins by gamma counting; conditions: in vivo; method in brief: as §2
# Stomach [24] = assay: Biodistribution in Kunming mouse stomach assessed per organ at 1 uCi, iv after 30 mins by gamma counting; conditions: in vivo, 0.5 h; method in brief: as §2
# Lung [25] = assay: Biodistribution in Kunming mouse lung at 1 uCi, iv after 120 mins by gamma counting; conditions: in vivo, 2 h; method in brief: as §1
# Liver [26] = assay: Biodistribution in Kunming mouse liver at 1 uCi, iv after 60 mins by gamma counting; conditions: in vivo, 1 h; method in brief: as §1
# Spleen [27] = assay: Biodistribution in Kunming mouse spleen at 1 uCi, iv after 2 mins by gamma counting; conditions: in vivo; method in brief: as §1
# Liver [28] = assay: Biodistribution in Kunming mouse liver at 1 uCi, iv after 240 mins by gamma counting; conditions: in vivo, 4 h; method in brief: as §1
smiles,measurement,setting,value
O=C(/C=C/c1ccccc1)n1ccc2cc([125I])ccc21,Drug uptake,Blood [1],3.75 % ID/g
same,Drug uptake,Brain [2],2 % ID/g
same,Drug uptake,Muscle tissue [3],1.06 % ID/g
same,Drug uptake,Heart [4],0.99 % ID/g
same,Drug uptake,Muscle tissue [5],0.19 % ID/g
same,Drug uptake,Liver [6],7.73 % ID/g
same,Drug uptake,Blood [7],14.13 % ID/g
same,Drug uptake,Heart [8],0.61 % ID/g
same,Drug uptake,Heart [9],2.9 % ID/g
same,Drug uptake,Kidney [10],3.54 % ID/g
same,Drug uptake,Stomach [11],1.52 %ID
same,Drug uptake,Brain [12],1.57 % ID/g
same,Drug uptake,Muscle tissue [13],3.97 % ID/g
same,Drug uptake,Spleen [14],2.44 % ID/g
same,Drug uptake,Muscle tissue [15],0.84 % ID/g
same,Drug uptake,Heart [16],1.53 % ID/g
same,Drug uptake,Lung [17],4.88 % ID/g
same,Drug uptake,Blood [18],3.91 % ID/g
same,Drug uptake,Muscle tissue [19],2.47 % ID/g
same,Drug uptake,Brain [20],0.17 % ID/g
same,Drug uptake,Liver [21],6.48 % ID/g
same,Drug uptake,Kidney [22],6.14 % ID/g
same,Drug uptake,Stomach [23],1.09 %ID
same,Drug uptake,Stomach [24],1.72 %ID
same,Drug uptake,Lung [25],2.1 % ID/g
same,Drug uptake,Liver [26],4.09 % ID/g
same,Drug uptake,Spleen [27],4.08 % ID/g
same,Drug uptake,Liver [28],2.23 % ID/g
